The source made the active and inactive calls. The calls are words filed in the database; no cut-off is given here.
What was measured:
MGC-803 = experiment: Inhibition of PI3K-mediated Akt phosphorylation in human MGC803 cells after 48 hrs by Western blot analysis; format: cell-based
Outline: (§1)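 MGC-803 cells exposed 48 h; lysed in RIPA buffer, protein measured by BCA, […] total protein run on SDS–PAGE and blotted to PVDF. Primary antibodies 1 h in TBS/Tween-20 (0.075%) with 3% Marvel: anti-TERT, anti-β-actin, anti-Cyclin D1, anti-phospho-AKT, anti-AKT, each 1:500. HRP secondaries, ECL detection. DMSO vehicle control; LY used as comparator.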

[1] = Downregulation of cyclin D1 expression in human MGC803 cells after 48 hrs by Western blot analysis; format: functional, cell-based; details: MGC-803; outline: as §1
[2] = Downregulation of TERT expression in human MGC803 cells after 48 hrs by Western blot analysis; format: functional, cell-based; details: MGC-803; outline: as §1
[3] = molecular target: Telomerase reverse transcriptase (Homo sapiens, UniProt O14746); experiment: Inhibition of telomerase activity in human MGC803 cells after 24 hrs by TRAP-PCR-ELISA assay
Telomerase reverse transcriptase, sequence (O14746 whole entry): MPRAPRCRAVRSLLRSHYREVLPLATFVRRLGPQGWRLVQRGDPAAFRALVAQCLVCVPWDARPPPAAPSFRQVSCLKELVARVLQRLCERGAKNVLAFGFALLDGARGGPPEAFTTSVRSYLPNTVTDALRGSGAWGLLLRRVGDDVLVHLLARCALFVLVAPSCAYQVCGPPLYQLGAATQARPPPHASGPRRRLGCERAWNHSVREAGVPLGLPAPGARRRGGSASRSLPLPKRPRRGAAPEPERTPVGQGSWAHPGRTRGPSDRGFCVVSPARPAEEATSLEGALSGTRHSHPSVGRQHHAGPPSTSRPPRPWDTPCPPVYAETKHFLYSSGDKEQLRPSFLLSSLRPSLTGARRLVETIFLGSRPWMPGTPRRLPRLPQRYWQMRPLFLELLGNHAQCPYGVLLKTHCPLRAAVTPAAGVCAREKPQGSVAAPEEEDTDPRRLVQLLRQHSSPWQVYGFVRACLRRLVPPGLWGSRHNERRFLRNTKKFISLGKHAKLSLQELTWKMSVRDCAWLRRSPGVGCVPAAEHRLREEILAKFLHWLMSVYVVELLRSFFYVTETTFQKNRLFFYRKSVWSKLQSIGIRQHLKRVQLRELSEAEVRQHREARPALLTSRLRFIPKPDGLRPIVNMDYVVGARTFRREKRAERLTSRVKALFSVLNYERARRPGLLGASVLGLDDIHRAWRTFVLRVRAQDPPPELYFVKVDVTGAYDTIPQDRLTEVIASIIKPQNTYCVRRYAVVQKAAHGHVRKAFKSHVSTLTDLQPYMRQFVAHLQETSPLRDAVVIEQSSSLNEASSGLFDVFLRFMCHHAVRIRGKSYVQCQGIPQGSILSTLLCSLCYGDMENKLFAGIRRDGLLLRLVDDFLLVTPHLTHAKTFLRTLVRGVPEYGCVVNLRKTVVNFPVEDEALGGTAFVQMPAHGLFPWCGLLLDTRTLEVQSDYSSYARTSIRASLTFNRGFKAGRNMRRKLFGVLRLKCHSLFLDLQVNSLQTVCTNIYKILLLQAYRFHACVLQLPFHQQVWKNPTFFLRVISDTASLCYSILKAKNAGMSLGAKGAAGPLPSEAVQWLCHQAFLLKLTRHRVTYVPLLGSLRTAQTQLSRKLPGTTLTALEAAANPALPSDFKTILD

| Structure (SMILES) | IC50 [3] | inhibition (MGC-803) | Activity [1] | Activity [2] |
| --- | --- | --- | --- | --- |
| COc1cccc2c1OCC(=O)N1N=C(C)CC21 (centres undefined) | 10.8 µM |  |  | Active |
| CC1=NN2C(=O)COc3cc(C)ccc3C2C1 (centres undefined) | 21.9 µM |  |  | Active |
| CC[n+]1c(-c2ccccc2)c2cc(N)ccc2c2ccc(N)cc21 [HOMIDIUM BROMIDE] | 2.39 µM |  |  |  |
| CC1=NN2C(=O)COc3ccccc3C2C1 (centres undefined) | 14.8 µM |  |  |  |

Further lines, with some results ahead:

| IC50 [3] | Structure (SMILES) | inhibition (MGC-803) | Activity [1] | Activity [2] |
| --- | --- | --- | --- | --- |
| 1.71 µM | CC1=NN2C(=O)COc3ccc(Cl)cc3C2C1 (centres undefined) | Active | Active | Active |
| 0.78 µM | CC1=NN2C(=O)COc3c(Br)cc(Br)cc3C2C1 (centres undefined) | Active | Active | Active |
| 2.11 µM | CC1=NN2C(=O)COc3c(F)cccc3C2C1 (centres undefined) |  |  | Active |
| 6.6 µM | CC1=NN2C(=O)COc3cc([N+](=O)[O-])ccc3C2C1 (centres undefined) |  |  |  |
| 3.14 µM | CC1=NN2C(=O)COc3ccc(C(F)(F)F)cc3C2C1 (centres undefined) |  |  | Active |

From ChEMBL document CHEMBL2321715, “Design and synthesis of novel 2-methyl-4,5-substitutedbenzo[f]-3,3a,4,5-tetrahydro-pyrazolo[1,5-d][1,4]oxazepin-8(7H)-one derivatives as telomerase inhibitors” (Bioorg Med Chem Lett, 2013)
